Laboratory results published in ChEMBL document CHEMBL4043304, “Synthesis and Evaluation of Hydrogen Peroxide Sensitive Prodrugs of Methotrexate and Aminopterin for the Treatment of Rheumatoid Arthritis” (J Med Chem, 2018).
Values after ≈ are worked out from the molar mass of the structure shown. Active and inactive are the calls of the source. The calls are words filed in the database; no cut-off is given here.

Experiments:
NCI-H460 [1] = assay: Cytotoxicity against human NCI-H460 cells assessed as decrease in cell viability preincubated with H2O2 for 24 hrs followed by cell addition measured after 48 hrs by MTS assay; assay type: functional, cell-based
Outline: (§1)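 Compound pre-activated at 125 µM with 1.25 mM H2O2 in DMSO:PBS 1:1, 24 h at 21 °C. Then added to MCF-7 or NCI-H460 cells (24 h attached) for 48 h. Final H2O2 <10 µM. MTS read at 490 nm. Triplicate. IC50 by non-linear regression.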

MCF7 [2] = assay: Cytotoxicity against human MCF7 cells assessed as decrease in cell viability preincubated with H2O2 for 24 hrs followed by cell addition measured after 48 hrs by MTS assay; assay type: functional, cell-based; outline: as §1
[3] = Prodrug activation in DMSO/PBS mixture assessed as formation of aminopterin at 50 uM measured within 2 hrs in presence of 0.5 mM H2O2 by RP-UPLC-MS method
Outline: (§2)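 50 µM prodrug in 30% DMSO/PBS pH 7.4 at 37 °C with diclofenac internal standard. Started with H2O2 at 0.5 mM final. Sampled 5 min to 4 h (some compounds to 48 h). RP-UPLC-UV at 306 nm. No-H2O2 control run in parallel. Triplicate.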

[4] = Metabolic stability in human plasma at 20 uM after 24 hrs by RP-UPLC-UV method; assay type: ADME, cell-free; conditions: read-out: Stability
Outline: (§3)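 Reconstituted lyophilized human or mouse plasma mixed about 1:1 with PBS and pre-warmed to 37 °C. Compound added to 20 µM final. […] Procaine (human) and diltiazem (mouse) as controls.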

[5] = Chemical stability in PBS/DMSO mixture at pH 7.4 after 24 hrs by RP-UPLC-UV method; assay type: physicochemical; conditions: read-out: Stability
[6] = Half life in PBS/DMSO mixture at pH 7.4 by RP-UPLC-UV method; assay type: physicochemical
[7] = Metabolic stability in mouse plasma at 20 uM after 8 hrs by RP-UPLC-UV method; assay type: ADME, cell-free; conditions: read-out: Stability; outline: as §3
[8] = Half life in SGF by RP-UPLC-UV method; assay type: physicochemical
Outline: (§4)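 SGF or SIF (SIF adjusted to pH 7.5) dosed from a 10 mM DMSO stock. Incubated at 37 °C and sampled at 0, 1, 2, 4 and 24 h. Run in triplicate.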

[9] = Half life in mouse plasma at 20 uM by RP-UPLC-UV method; assay type: ADME, cell-free; outline: as §3
[10] = Prodrug activation in DMSO/PBS mixture assessed as formation of (S)-dimethyl 2-(4-((2,4-diaminopteridin-6-yl)methylamino)benzamido)pentanedioate at 50 uM measured within 2 hrs in presence of 0.5 mM H2O2 by RP-UPLC-MS method; outline: as §2
Mus musculus [11] = assay: Antiarthritic activity in collagen-induced DBA/1J mouse arthritis model assessed as decrease in incidence of arthritis at 8.8 mg/kg, ip administered daily for 2 weeks starting on day 27 post first immunization measured thrice per week during compound dosing relative to control; assay type: functional, organism-based
Outline: (§5)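 Male DBA/1J mice (8–9 wk, n = 8/group). Arthritis induced by intradermal tail-base immunization with 100 µg chicken type-II collagen in CFA on day −1, with a 50 µg boost on day 21. Daily i.p. dosing in 2% DMSO/PBS for 14 days from day 27. Blinded scoring three times weekly, 0–15 per limb (max 60). Vehicle group as control. Mann-Whitney test.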

NCI-H460 [12] = assay: Cytotoxicity against human NCI-H460 cells assessed as decrease in cell viability after 48 hrs by MTS assay; assay type: functional, cell-based
Outline: (§6)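 MCF-7 (DMEM) or NCI-H460 (RPMI), 10% FBS, seeded at 10^4 or 7×10^3 cells/well respectively and attached for 24 h. Exposed to serial compound concentrations for 48 h, then MTS read at 490 nm. DMSO ≤0.4% matched controls. Triplicate. IC50 by non-linear regression.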

[13] = Kinetic solubility of the compound in DMSO/PBS mixture after 20 hrs by RP-UPLC-UV method; assay type: physicochemical
Outline: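 100 µM compound in 1% DMSO/PBS pH 7.4, shaken 20 h at 37 °C. Centrifuged to remove insoluble material; supernatant quantified by RP-UPLC-UV at 306 nm. Triplicate.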

[14] = Prodrug activation in DMSO/PBS mixture assessed as formation of aminopterin at 50 uM after <3 hrs in presence of 0.5 mM H2O2 by RP-UPLC-MS method; outline: as §2
[15] = Half life in SIF by RP-UPLC-UV method; assay type: physicochemical; outline: as §4
Mus musculus [16] = assay: Toxicity in collagen-induced DBA/1J mouse arthritis model assessed as decrease in body weight at 8.8 mg/kg, ip administered daily for 2 weeks starting on day 27 post first immunization measured thrice per week during compound dosing; assay type: organism-based; conditions: in vivo, 336 h
Outline: (§7)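 CIA in male DBA/1J mice (8–9 wk, n = 8/group) from chicken type-II collagen/CFA immunization (day −1, boost day 21). Daily i.p. dosing in 2% DMSO/PBS for 14 days starting day 27. Body weight recorded three times weekly as a general-health indicator, compared with vehicle. Data are mean ± SEM.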

[17] = Half life in human plasma at 20 uM by RP-UPLC-UV method; assay type: ADME, cell-free; outline: as §3
[18] = Prodrug activation in DMSO/PBS mixture assessed as formation of aminopterin at 100 uM after 2 to 48 hrs in presence of 0.25 to 10 mM H2O2 […]
Mus musculus [19] = assay: Antiarthritic activity in collagen-induced DBA/1J mouse arthritis model assessed as reduction of macroscopic score at 8.8 mg/kg, ip administered daily for 2 weeks starting on day 27 post first immunization measured thrice per week during compound dosing relative to control; assay type: functional, organism-based; outline: as §5
[20] = Prodrug activation in DMSO/PBS mixture assessed as formation of (S)-2-(4-(((2,4-diaminopteridin-6-yl)methyl)(4-hydroxybenzyl)amino)benzamido)pentanedioic acid at 50 uM measured within 2 hrs in presence of 0.5 mM H2O2 by RP-UPLC-MS method; outline: as §2
MCF7 [21] = assay: Cytotoxicity against human MCF7 cells assessed as decrease in cell viability after 48 hrs by MTS assay; assay type: functional, cell-based; outline: as §6
[22] = Intrinsic clearance in CD1 mouse liver microsomes at 10 uM after 5 to 240 mins by RP-UPLC-UV method; assay type: ADME, microsome; conditions: read-out: CLH
Outline: (§8)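 Pooled male liver microsomes (human, or CD-1 mouse) in PBS at 37 °C with 10 µM compound. Reaction started with NADPH. Aliquots taken 0–60 min (mouse also 120 and 240 min) and quenched with cold MeCN/diclofenac. Read by RP-UPLC-UV, ln[C] vs time, first order. No-NADPH control run; verapamil (human) or diphenhydramine (mouse) as reference.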

[23] = Intrinsic clearance in human liver microsomes at 10 uM after 5 to 60 mins by RP-UPLC-UV method; assay type: ADME, microsome; conditions: read-out: CLH; outline: as §8
[24] = Prodrug activation in DMSO/PBS mixture assessed as formation of Dimethyl (4-(((2,4-Diaminopteridin-6-yl)methyl)(methyl)amino)-benzoyl)-L-glutamate at 50 uM after <3 hrs in presence of 0.5 mM H2O2 by RP-UPLC-MS method; outline: as §2
Mus musculus [25] = assay: Antiarthritic activity in collagen-induced DBA/1J mouse arthritis model assessed as decrease in incidence of arthritis at 7 mg/kg, ip administered daily for 2 weeks starting on day 27 post first immunization measured thrice per week during compound dosing relative to control; assay type: functional, organism-based; outline: as §5
Mus musculus [26] = assay: Toxicity in collagen-induced DBA/1J mouse arthritis model assessed as decrease in body weight at 7 mg/kg, ip administered daily for 2 weeks starting on day 27 post first immunization measured thrice per week during compound dosing; assay type: organism-based; conditions: in vivo, 336 h; outline: as §7
Mus musculus [27] = assay: Antiarthritic activity in collagen-induced DBA/1J mouse arthritis model assessed as reduction of macroscopic score at 7 mg/kg, ip administered daily for 2 weeks starting on day 27 post first immunization measured thrice per week during compound dosing relative to control; assay type: functional, organism-based; outline: as §5
Mus musculus [28] = assay: Antiarthritic activity in collagen-induced DBA/1J mouse arthritis model assessed as decrease in incidence of arthritis at 6.8 mg/kg, ip administered daily for 2 weeks starting on day 27 post first immunization measured thrice per week during compound dosing relative to control; assay type: functional, organism-based
Outline: (§9)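 Male DBA/1J mice, 8–9 weeks. CIA induced by intradermal/subcutaneous tail-base immunization with 100 µg chicken type-II collagen in CFA on day -1, boosted with 50 µg on day 21. From day 27, i.p. dosing once daily for 14 days in 2% DMSO/PBS vehicle, n = 8 per group. Three times weekly, blinded limb scoring (0–15 per limb, max 60) and body weight. Reported as mean ± SEM; one-tailed Mann-Whitney test.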

Mus musculus [29] = assay: Antiarthritic activity in collagen-induced DBA/1J mouse arthritis model assessed as reduction of macroscopic score at 6.8 mg/kg, ip administered daily for 2 weeks starting on day 27 post first immunization measured thrice per week during compound dosing relative to control; assay type: functional, organism-based; outline: as §9
Mus musculus [30] = assay: Toxicity in collagen-induced DBA/1J mouse arthritis model assessed as decrease in body weight at 6.8 mg/kg, ip administered daily for 2 weeks starting on day 27 post first immunization measured up to day 33; assay type: organism-based; conditions: in vivo, 336 h; outline: as §9

Compound: Nc1nc(N)c2nc(CN(Cc3ccc(B(O)O)cc3)c3ccc(C(=O)N[C@@H](CCC(=O)O)C(=O)O)cc3)cnc2n1
- Activity (NCI-H460 [1]): Active
- Activity (MCF7 [2]): Active
- Drug metabolism [3]: Metabolite not detected
- remaining at 24 h, 20 µM [4]: 82%
- remaining at 24 h [5]: > 90%
- half-life [6]: 24 days
- remaining at 8 h, 20 µM [7]: 91%
- half-life [8]: 32.1 days
- half-life at 20 µM [9]: 2.62 days
- Drug metabolism [10]: Metabolite not detected
- Activity (Mus musculus [11]): Active
- Activity (NCI-H460 [12]): inactive
- solubility kinetic at 20 h ([13]; read-out: Kinetic_solubility): 83 µM (≈ 47.7 µg/mL)
- Drug metabolism [14]: Metabolite detected
- half-life [15]: 36.1 days
- Activity (Mus musculus [16]): Non-Toxic
- half-life at 20 µM [17]: 2.33 days
- Drug metabolism [18]: Metabolite detected
- Activity (Mus musculus [19]): Active
- Drug metabolism [20]: Metabolite detected
- Activity (MCF7 [21]): inactive
- microsomal CLint at 10 µM [22]: 2.6 µL/min/mg
- microsomal CLint at 10 µM [23]: 1.2 µL/min/mg

Compound: COC(=O)CC[C@H](NC(=O)c1ccc(N(C)Cc2cnc3nc(N)nc(NC(=O)OCc4ccc(B(O)O)c(F)c4)c3n2)cc1)C(=O)OC
- Drug metabolism [24]: > 95%
- solubility kinetic at 20 h [13]: 4.6 µM (≈ 3.12 µg/mL)

Compound: CN(Cc1cnc2nc(N)nc(N)c2n1)c1ccc(C(=O)N[C@@H](CCC(=O)O)C(=O)O)cc1 [METHOTREXATE]
- Activity (Mus musculus [25]): Active
- Activity (Mus musculus [26]): Toxic
- Activity (NCI-H460 [12]): Active
- solubility kinetic at 20 h ([13]; read-out: Kinetic_solubility): 2140 µM (≈ 971 µg/mL)
- Activity (Mus musculus [27]): Active
- Activity (MCF7 [21]): Active

Compound: Nc1nc(N)c2nc(CNc3ccc(C(=O)N[C@@H](CCC(=O)O)C(=O)O)cc3)cnc2n1 [AMINOPTERIN]
- Activity (Mus musculus [28]): Active
- Activity (Mus musculus [29]): Active
- Activity (Mus musculus [30]): Toxic
- Activity (NCI-H460 [12]): Active
- solubility kinetic at 20 h ([13]; read-out: Kinetic_solubility): > 1000 µM
- Activity (MCF7 [21]): Active
